pIC50: −log10 of the molar value.
Experiments:
Gli-2 = test: Quantitative real-time PCR, Gli-2 mRNA; format: cell-based, mouse; details: NIH3T3-12Gli cells, presence or absence of Shh-N, 24 h
In short: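 NIH3T3-12Gli cells are kept in either HEK293 control medium or Shh-N conditioned medium and treated in triplicate with test compound or DMSO control. RNA is extracted with Trizol, cDNA is made with a PrimeScript kit, and SYBR Green qPCR is run with mouse Gli-2 primers. Values are normalised to GAPDH and relative expression is derived by the 2(-ΔΔCt) method.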

Smo-WT = Smo-WT (Homo sapiens, UniProt Q99835); test: Smo ciliary translocation assay, NIH3T3 cells expressing Smo-WT-EYFP; format: cell-based; details: Shh-N 20%, SAG 100 nmol/L
Smo-WT, sequence (Q99835 28-787): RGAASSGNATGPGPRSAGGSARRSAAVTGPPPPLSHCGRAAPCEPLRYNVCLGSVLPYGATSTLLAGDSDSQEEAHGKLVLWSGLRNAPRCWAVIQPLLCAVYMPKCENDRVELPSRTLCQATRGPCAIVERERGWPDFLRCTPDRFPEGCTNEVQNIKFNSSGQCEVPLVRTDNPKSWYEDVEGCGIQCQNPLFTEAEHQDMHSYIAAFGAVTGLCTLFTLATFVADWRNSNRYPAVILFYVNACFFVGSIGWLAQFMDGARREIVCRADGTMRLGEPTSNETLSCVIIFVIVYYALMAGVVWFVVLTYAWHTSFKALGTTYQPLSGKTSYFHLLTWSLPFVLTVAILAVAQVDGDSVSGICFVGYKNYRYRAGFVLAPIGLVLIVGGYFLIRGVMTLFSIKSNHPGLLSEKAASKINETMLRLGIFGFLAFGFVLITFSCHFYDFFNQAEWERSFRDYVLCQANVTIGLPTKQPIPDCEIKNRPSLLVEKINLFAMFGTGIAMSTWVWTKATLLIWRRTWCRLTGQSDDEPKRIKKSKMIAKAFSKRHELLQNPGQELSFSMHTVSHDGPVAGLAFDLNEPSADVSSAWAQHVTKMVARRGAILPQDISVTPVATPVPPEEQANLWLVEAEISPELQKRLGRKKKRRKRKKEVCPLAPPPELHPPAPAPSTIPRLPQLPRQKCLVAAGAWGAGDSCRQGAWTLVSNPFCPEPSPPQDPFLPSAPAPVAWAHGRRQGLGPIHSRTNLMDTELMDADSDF
In short: (§1)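 NIH3T3 cells were transfected with pEYFP-Smo (WT or M2), selected in 500 μg/mL G418, and monoclonal clones were picked. Clones were treated with 0.1% DMSO, 20% Shh-N conditioned medium and/or 100 nmol/L SAG, with or without test compound. Smo-EYFP was imaged directly, cilia by acetylated α-tubulin immunofluorescence, nuclei by DAPI. At least two clones were used.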

NIH3T3 cells = test: Immunoblotting of acetylated α-tubulin and total histones; format: cell-based; details: 6 h treatment
Ptch-1 = test: Quantitative real-time PCR, Ptch-1 mRNA; format: cell-based, mouse; details: NIH3T3-12Gli cell line, data not shown
In short: (§2)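 Total RNA is extracted with Trizol and quantified. cDNA is made with a PrimeScript reverse-transcription kit, then SYBR Green real-time PCR is run with mouse-specific primers and GAPDH as the reference gene. Relative expression is calculated by the 2(-ΔΔCt) method, with ΔCt = Ct of the target gene minus Ct of GAPDH.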

NIH3T3-12Gli cells = test: Immunofluorescence of acetylated and detyrosinated tubulin of primary cilia; format: cell-based; details: Fig. S1
In short: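 Reporter NIH3T3 clone (NIH3T3-12Gli, stably carrying a Gli-responsive luciferase reporter) was exposed to test compounds or conditions. Primary cilia were co-immunostained with anti-detyrosinated (glu) tubulin and anti-acetylated α-tubulin antibodies, and nuclei were stained with DAPI. Cilia were imaged by fluorescence microscopy.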

Hh signaling = test: Gli luciferase reporter assay in NIH3T3-12Gli cells; format: cell-based; details: for pIC50: 36 h, read-out: IC50, Hh signaling induced by Shh-N conditioned medium (luciferase reporter)
Gli-1 = test: Quantitative real-time PCR, Gli-1 mRNA; format: cell-based, mouse; details: NIH3T3-12Gli cells, 24 h; for Gli-1 transcription induced by Shh-N: presence of Shh-N
In short: as §2

[1] = system: Hh signaling mediated by Smo-DH; test: Luciferase reporter assay in NIH3T3-12Gli cells expressing Smo-DH-EYFP; format: cell-based, human; details: in the absence or presence of Shh-N
[2] = system: Hh signaling mediated by Smo-M2; test: Luciferase reporter assay in NIH3T3-12Gli cells expressing Smo-M2-EYFP; format: cell-based, human
[3] = system: Hh signaling mediated by Smo-WT; test: Luciferase reporter assay in NIH3T3-12Gli cells expressing Smo-WT-EYFP; format: cell-based, human
Smo-M2 = Smo-M2 (Homo sapiens, UniProt Q99835, W535L); test: Smo ciliary translocation assay, NIH3T3 cells expressing Smo-M2-EYFP; format: cell-based; details: Shh-N 20%, SAG 100 nmol/L
Smo-M2, sequence (Q99835 28-787 W535L): as the sequence (Q99835 28-787) above, with W508L counted along it
In short: as §1

Smo-DH = Smo-DH (Homo sapiens, UniProt Q99835, D473H); test: BODIPY-cyclopamine binding competition, HEK293T cells expressing Smo-DH
Smo-DH, sequence (Q99835 28-787 D473H): as the sequence (Q99835 28-787) above, with D446H counted along it

Suppression of Smo localization to primary cilium induced by Shh-N and SAG (Smo-WT)	pIC50 (Hh signaling)	Effect on accumulation of Smo-M2 in cilia induced by Hh pathway stimulators (Smo-M2)	Inhibition of association of BODIPY-cyclopamine with Smo-DH / binding to Smo-DH (Smo-DH)	Compound	Gli-2 transcription (Gli-2)	Acetylation of total histones and α-tubulin (NIH3T3 cells)	Expression of Ptch-1 induced by Shh-N (Ptch-1)	Acetylation and detyrosination of primary cilia (NIH3T3-12Gli cells)	Block of reporter activity at 3 μmol/L (Hh signaling; 3 μmol/L)	Gli-1 transcription, Hh pathway in off-state (Gli-1; absence of Shh-N)	Gli-1 transcription induced by Shh-N (Gli-1)	Inhibition of reporter activity in Smo-DH-transfected cells [1]	Inhibition of Hh signaling mediated by Smo-M2 ([2]; in the absence of Shh-N)	Concentration that fully blocked Hh pathway, Smo-M2 ([2]; in the presence of Shh-N) [µmol/L]	Concentration that almost maximally blocked reporter activity ([3]; NIH3T3-12Gli cells expressing Smo-WT) [µmol/L]	Inhibition of reporter activity of cells expressing Smo-WT-EYFP ([3]; in the absence of Shh-N)
but not vorinostat	6.17			O=C(CCCCCCC(=O)Nc1ccccc1)NO [vorinostat]	significantly and dose-dependently suppressed	effectively and dose dependently increased	effectively suppressed	downregulated the acetylation but not the detyrosination	almost completely blocked	significantly increased	potently inhibited					
effectively suppressed	7.71	did not inhibit	inability to bind Smo-DH	CS(=O)(=O)c1ccc(C(=O)Nc2ccc(Cl)c(-c3ccccn3)c2)c(Cl)c1 [vismodegib]			effectively suppressed				potently inhibited	no inhibition	significantly inhibited	> 10	1	slightly but dose-dependently inhibited

Source: PMC4186412 (Pharmacology Research & Perspectives, 2014)
